We go through nine molecules from ChEMBL document CHEMBL1154067, “Antiviral and cytotoxic activities of aminoarylazo compounds and aryltriazene derivatives” (Bioorg Med Chem, 2009).

For orientation: EC50 means the concentration needed to bring the measured effect to its halfway point. What is called CC50 is the concentration at which the toxic effect on the cells reaches its halfway point.

SMILES strings stand for the structures. Activity calls are given as the source filed them. The rule behind the calls is not given here.

The subject of one series is Yellow fever virus. In words: Antiviral activity against Yellow fever virus infected in BHK-21 cells assessed as inhibition of virus-induced cytopathicity after 3 to 4 days by MTT assay. The series is classed as functional, organism-based.
Conditions: not given
On the technique in general: Cytopathic effects are the visible damage that an infection or toxin causes in cultured cells.
Consider `O=C1CCN(/N=N/c2ccccc2)CC1`, for which the EC50 is greater than 90 µM.
The same measure, in the same setting: the result for `Brc1cccc(/N=N/N2CCCCC2)c1` reads greater than 100 µM; that for `Fc1ccc(F)c(/N=N/N2CCCC2)c1`, greater than 100 µM; that for `c1ccc(/N=N/N2CCCCC2)cc1`, greater than 100 µM.

In a further series the test system is Coxsackievirus B2. In words: Antiviral activity against Coxsackie virus type B2 virus infected in african green monkey Vero-76 cells after 3 days by plaque reduction assay. It counts as functional, organism-based. The conditions noted are these: Enterovirus B, Vero 76, 72 h. The method in brief: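 Vero 76 cells seeded at 2 × 10^5 cells/well, grown overnight to confluence at 37 °C in 5% CO2, then infected at 50–100 PFU/well. Unadsorbed virus removed. Overlay of DMEM with 1% inactivated FCS and 0.75% methylcellulose, with or without serial compound dilutions. After 3 days at 37 °C, fixed and stained with crystal violet in PBS/50% ethanol; plaques counted. EC50 is the concentration reducing plaque number by 50%.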
(Plaque reduction counts the foci of infection that form in a cell layer.)
Turning to `O=c1cnn([C@@H]2O[C@H](CO)[C@@H](O)[C@H]2O)c(=O)[nH]1` [6-AZAURIDINE], the 50% effective concentration (EC50) was greater than 20 µM.
`O=C1CCN(/N=N/c2ccccc2)CC1`: the EC50 amounted to 13 µM.
Take `Brc1cccc(/N=N/N2CCCCC2)c1`: the EC50 is greater than 85 µM.
On the same count and under the same terms, the result for `Fc1ccc(F)c(/N=N/N2CCCC2)c1` reads 35 µM.
On the same count and under the same terms, the result for `c1ccc(/N=N/N2CCCCC2)cc1` reads greater than 100 µM.

Test system in the next series: not listed separately
In words: Cytotoxicity against MDBK cells after 48 to 96 hrs by MTT assay. It counts as cell-based, Bos taurus. The conditions noted are these: cattle, mdbk. The method in brief:
(§1)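 Mock-infected cells in maintenance medium, MDBK at 6 × 10^5 and BHK at 1 × 10^6 cells/mL initial density, with or without serial compound dilutions. Run in parallel with antiviral assays. Viability by MTT after 48–96 h at 37 °C, 5% CO2. CC50 = concentration reducing viability 50%.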
In general terms: Tetrazolium assays rely on reduction of a dye to a coloured formazan, in cell work by metabolically active cells.
`O=c1cnn([C@@H]2O[C@H](CO)[C@@H](O)[C@H]2O)c(=O)[nH]1` [6-AZAURIDINE] gave a CC50 greater than 100 µM.
For the molecule `O=C1CCN(/N=N/c2ccccc2)CC1`, the CC50 is no less than 100 µM.
`Brc1cccc(/N=N/N2CCCCC2)c1` gave a cytotoxic concentration (CC50) greater than 100 µM.
In turn, `Fc1ccc(F)c(/N=N/N2CCCC2)c1` showed a half-maximal cytotoxic concentration (CC50) greater than 100 µM.
The molecule `c1ccc(/N=N/N2CCCCC2)cc1` gave a half-maximal cytotoxic concentration (CC50) greater than 100 µM.

The next series concerns MT4. The series can be described thus: Cytotoxicity against human MT4 cells after 96 hrs by MTT assay. The series is classed as cell-based. The following applies: mt4, 96 h. The method in brief:
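Exponentially growing mock-infected MT-4 seeded at 1 × 10^5 cells/mL in RPMI-1640 with 10% FCS, penicillin and streptomycin. Incubated with or without serial compound dilutions at 37 °C, 5% CO2. Viability by MTT after 96 h. CC50 = concentration reducing viability 50%.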
`O=C1CCN(/N=N/c2ccccc2)CC1`: the CC50 was greater than 100 µM.
Same read-out and setting: the result for `Brc1cccc(/N=N/N2CCCCC2)c1` reads greater than 100 µM; that for `Fc1ccc(F)c(/N=N/N2CCCC2)c1`, greater than 100 µM.
Molecule `c1ccc(/N=N/N2CCCCC2)cc1` had a cytotoxic concentration (CC50) greater than 100 µM.

Another series relates to Vaccinia virus. In words: Antiviral activity against Vaccinia virus after 3 days by plaque reduction assay. It counts as functional, organism-based. The following applies: Orthopoxvirus vaccinia.
For the molecule `O=C1CCN(/N=N/c2ccccc2)CC1`, the result was inactive.
Still for that read-out and setting: the entry for `Brc1cccc(/N=N/N2CCCCC2)c1` is “inactive”; for `Fc1ccc(F)c(/N=N/N2CCCC2)c1` it is “inactive”.
Still for that read-out and setting: the entry for `c1ccc(/N=N/N2CCCCC2)cc1` is “inactive”.

The subject of another series is Vero. The series can be described thus: Cytotoxicity against african green monkey Vero 76 cells by crystal violet staining. The following applies: chlorocebus sabaeus, vero. It counts as cell-based. The method in brief: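 Mock-infected Vero 76 seeded at 4 × 10^5 cells/mL, run in parallel with plaque assays, with or without serial compound dilutions. Cell number of monolayers determined by crystal violet staining. CC50 = concentration reducing viable cell number 50%.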
`O=c1cnn([C@@H]2O[C@H](CO)[C@@H](O)[C@H]2O)c(=O)[nH]1` [6-AZAURIDINE] came in with a half-maximal cytotoxic concentration (CC50) of 20 µM.
The same measure, in the same setting: the result for `O=C1CCN(/N=N/c2ccccc2)CC1` reads 60 µM; that for `Brc1cccc(/N=N/N2CCCCC2)c1`, 85 µM; that for `Fc1ccc(F)c(/N=N/N2CCCC2)c1`, greater than 100 µM.
In turn, `c1ccc(/N=N/N2CCCCC2)cc1` gave a CC50 greater than 100 µM.

The subject of another series is Respiratory syncytial virus. In words: Antiviral activity against Respiratory syncytial virus A2 infected in Vero-76 cells after 5 days by plaque reduction assay. The series is classed as functional, organism-based. The conditions noted are these: human respiratory syncytial virus, A2, Vero 76, 120 h.
`O=C1CCN(/N=N/c2ccccc2)CC1` displayed an EC50 greater than 60 µM.
Still for that read-out and setting: the result for `Brc1cccc(/N=N/N2CCCCC2)c1` reads greater than 85 µM; that for `Fc1ccc(F)c(/N=N/N2CCCC2)c1`, greater than 100 µM; that for `c1ccc(/N=N/N2CCCCC2)cc1`, greater than 100 µM.

The subject of the next series is Human immunodeficiency virus 1. The series can be described thus: Antiviral activity against HIV1 infected in human MT4 cells assessed as inhibition of virus-induced cytopathicity after 4 days by MTT assay. The series is classed as functional, organism-based.
Conditions: not given
Regarding `O=C1CCN(/N=N/c2ccccc2)CC1`, the inhibition entry is “inactive”.
Still for that read-out and setting: the result for `Brc1cccc(/N=N/N2CCCCC2)c1` reads “inactive”; that for `Fc1ccc(F)c(/N=N/N2CCCC2)c1`, “inactive”; that for `c1ccc(/N=N/N2CCCCC2)cc1`, “inactive”.

Test system in a further series: not listed separately
In words: Cytotoxicity against hamster BHK21 cells assessed as reduction in cell viability after 48 to 96 hrs by MTT assay. It counts as cell-based, Mesocricetus auratus, BHK-21. The following applies: bhk-21. The method in brief: as §1
With `O=c1cnn([C@@H]2O[C@H](CO)[C@@H](O)[C@H]2O)c(=O)[nH]1` [6-AZAURIDINE], the CC50 was greater than 100 µM.
As for `O=C1CCN(/N=N/c2ccccc2)CC1`, the CC50 came to 90 µM.
Still for that read-out and setting: the figure for `Brc1cccc(/N=N/N2CCCCC2)c1` is greater than 100 µM; for `Fc1ccc(F)c(/N=N/N2CCCC2)c1` it is greater than 100 µM.
Same read-out and setting: the figure for `c1ccc(/N=N/N2CCCCC2)cc1` is greater than 100 µM.

Another series has as its system Poliovirus 1. In words: Antiviral activity against Human poliovirus 1 strain Sabin after 2 days by plaque reduction assay. The following applies: Enterovirus C, 48 h. The series is classed as functional.
Turning to `O=c1cnn([C@@H]2O[C@H](CO)[C@@H](O)[C@H]2O)c(=O)[nH]1` [6-AZAURIDINE], the EC50 was greater than 20 µM.
Turning to `O=C1CCN(/N=N/c2ccccc2)CC1`, the EC50 is greater than 60 µM.
The same measure, in the same setting: the result for `Brc1cccc(/N=N/N2CCCCC2)c1` reads greater than 85 µM; that for `Fc1ccc(F)c(/N=N/N2CCCC2)c1`, 44 µM; that for `c1ccc(/N=N/N2CCCCC2)cc1`, greater than 100 µM.

The subject of another series is Human alphaherpesvirus 1. In words: Antiviral activity against HSV1 infected in Vero-76 cells after 3 days by plaque reduction assay. The series is classed as functional, organism-based. The conditions noted are these: Human alphaherpesvirus 1, Vero 76, 72 h.
`O=c1cnn([C@@H]2O[C@H](CO)[C@@H](O)[C@H]2O)c(=O)[nH]1` [6-AZAURIDINE] displayed an EC50 greater than 20 µM.
Take `O=C1CCN(/N=N/c2ccccc2)CC1`: the EC50 is greater than 60 µM.
Regarding `Brc1cccc(/N=N/N2CCCCC2)c1`, the half-maximal effective concentration (EC50) was greater than 85 µM.
`Fc1ccc(F)c(/N=N/N2CCCC2)c1` gave a concentration for a half-maximal effect (EC50) greater than 100 µM.
The same measure, in the same setting: the figure for `c1ccc(/N=N/N2CCCCC2)cc1` is greater than 100 µM.

A further series deals with Mammalian orthoreovirus 1. The series can be described thus: Antiviral activity against Reovirus-1 infected in BHK-21 cells assessed as inhibition of virus-induced cytopathicity after 3 to 4 days by MTT assay. The following applies: Mammalian orthoreovirus 1, BHK-21. The series is classed as functional, organism-based. The method in brief: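 BHK-21 cells seeded at 5 × 10^4 cells/well, grown overnight to confluent monolayers at 37 °C in 5% CO2, then infected at m.o.i. 0.01 in serum-free medium. One hour later, MEM Earle's with 1% final inactivated FCS added, with or without serial compound dilutions. Viability read by MTT after 3–4 days at 37 °C. EC50 is the concentration giving 50% protection from cytopathogenicity.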
Regarding `O=c1cnn([C@@H]2O[C@H](CO)[C@@H](O)[C@H]2O)c(=O)[nH]1` [6-AZAURIDINE], the EC50 is greater than 100 µM.
On to `O=C1CCN(/N=N/c2ccccc2)CC1`, for which the EC50 is greater than 90 µM.
As to `Brc1cccc(/N=N/N2CCCCC2)c1`, the EC50 was greater than 100 µM.
In the case of `Fc1ccc(F)c(/N=N/N2CCCC2)c1`, the EC50 was greater than 100 µM.
On the same count and under the same terms, the figure for `c1ccc(/N=N/N2CCCCC2)cc1` is greater than 100 µM.

A further series relates to Bovine viral diarrhea virus 1. In words: Antiviral activity against Bovine viral diarrhea virus infected in MDBK cells assessed as inhibition of virus-induced cytopathicity after 3 to 4 days by MTT assay. It counts as functional, organism-based. The conditions noted are these: Bovine viral diarrhea virus isolates and strains.
With `CCCN(CCC)CCSc1n[nH]c2c3ccccc3nc-2n1`, the EC50 is 0.03 µM.
On the same count and under the same terms, the figure for `Cn1c2cc(N3CCN(c4ccccn4)CC3)c(N)cc2c(=O)c2c(O)cc(O)cc21` is 0.6 µM.
Same read-out and setting: the figure for `O=c1cnn([C@@H]2O[C@H](CO)[C@@H](O)[C@H]2O)c(=O)[nH]1` [6-AZAURIDINE] is greater than 100 µM; for `Brc1ccc(Cn2ccc3nc(-c4ccccc4)nc-3c2)cc1` it is 0.03 µM.
Still for that read-out and setting: the result for `NCCCC[C@H](N)C(=O)Nc1cccc(-c2ccc(NC(=O)Nc3nc4ccccc4s3)nc2)c1` reads 0.6 µM.

The test system of the next series is Vesicular stomatitis virus. The series can be described thus: Antiviral activity against Vesicular stomatitis virus after 2 days by plaque reduction assay. The series is classed as functional, organism-based.
Conditions: not given
Take `O=C1CCN(/N=N/c2ccccc2)CC1`: the result was inactive.
On the same count and under the same terms, the entry for `Brc1cccc(/N=N/N2CCCCC2)c1` is “inactive”.
For the molecule `Fc1ccc(F)c(/N=N/N2CCCC2)c1`, the outcome was inactive.
With `c1ccc(/N=N/N2CCCCC2)cc1`, the result was inactive.
